In the EternaBench riboswitch data:

System: MS2 coat protein
Experiment: apparent Kd, MS2 coat protein; higher = weaker binding; RNA-MaP array; FMN 200 µM where present
In short: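 Apparent Kd: the median of filtered binding-curve fits from single clusters. Designs were transcribed on Illumina sequencing-chip clusters by stalled E. coli RNA polymerase and titrated with SNAP-549-labelled MS2 coat protein from 0.7 or 1.5 nM, doubling to 3 µM, in 100 mM Tris-HCl pH 7.5, 80 mM KCl, 4 mM MgCl2, BSA, DTT, yeast tRNA and Tween-20. Each series ran without and then with constant ligand, and green signal was normalised to red-channel RNA signal and control-cluster median Fmax.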

[1] = designed as: OFF switch for flavin mononucleotide, no ligand
[2] = ligand present: flavin mononucleotide, designed as: OFF switch for flavin mononucleotide
[3] = designed as: ON switch for flavin mononucleotide, no ligand
[4] = ligand present: flavin mononucleotide, designed as: ON switch for flavin mononucleotide

Sequence	apparent Kd [1] [nM]	apparent Kd [2] [nM]	apparent Kd [3] [nM]	apparent Kd [4] [nM]
AUAUAGUCAGGAUAUCGAAAUAUAUAUUAAUAUAUAUAAUACGAGAAGGGACAUGAGGAUCACCCAUGUAGUAA	25.7	31.1	–	–
AUUAUGUAAGGAUAUCUUACAUGUGACUUCGGUCACUGUCAAGAGAAGGUACAUGAGGAUCACCCAUGUAUGAC	14	16.3	–	–
CCGUAGGGAGGAUAUCCAAUAUAUGACAUGAGGAUCACCCAUGUUUCCACUCGUACCUCCGGAGAAGGCCCAUCCC	24.9	22.3	–	–
CCUCUACAUGAGGAUCACCCAUGUGAGGAUAUAUGCCCAUUACGCCAAGGGCGUGAUGAUAGAAGGCACAGGGU	22.4	71.1	–	–
GAAUUCGCAUGAGGAUAUGCACUCAUUUCAUGUGCAGAAGGUAUAACAUUAGACAUGAGGAUCACCCAUGUAUUGGUCAUUAAC	–	–	13.7	12.1
GGAAAUCAUGUAGGAUAUGCAUGGCGAAGCUACGCAGAAGGACAUGAGGAUCACCCAUGUUAUAGCGUCCGAGAAAGGAUGCAC	38.8	162	–	–
UGAUAGGACAGAGGAUAUACGUAUAAAUAUCCUCACAUGAGGAUCACCCAUGUAGAAGGCUGUCCUAUCUAAGUCGGAAACGAC	15.6	317	–	–
GGUUUAGGCGAAGGAUAUCCGUCGCGAGAUACUGGAGAAGGUCGCCUUAAUACAUGAGGAUCACCCAUGUGGCGGGUGAACCAC	326	47.6	–	–
GAUAGGACAGAGAAGGACAUAGCUAGAGAUACUAGCAUAAGAACUUCAACAUGAGGAUCACCCAUGUAGGAUAUCUGUCCUAUC	6.88	8.76	–	–
GUGGUGGGUUGAGGAUAUUGGUUGUCGUUGUCCCACAUGAGGAUCACCCAUGUGGGUUGUGGUUUUGAGAAGGUUGGUUGCUGG	–	–	18.1	15.9
UGAUAGGACAGAGGAUAUACGUAUAAUUACCUCUACAUGAGGAUCACCCAUGUAGAAGGCUGUCCUAUCUAAGUCGGAAACGAC	5.99	6.88	–	–
CGCUCAAUUACUUUGAAUAGAAUCAGAAGGCGUAACAUGAGGAUCACCCAUGUAUUGACGUGUAACGAGGAUAUGAAUUGAGCG	4.7	4.57	–	–
GGAUAGGACAGAGGAUAUACGUGCUAGAGAUACUAGCAAAAUUUCCUCACAUGAGGAUCACCCAUGUAGAAGGGUGUCCUAUCG	12.9	12.7	–	–
AUAGCAACAUGAGGAUCACCCAUGUAGGAUAUCGCUAUUGUAAUCAUGAAACAUGAUUACAAUAGCGAGAAGGACAUAUGCUAC	9.33	11	–	–
CUGGACGUCGUAGGAUAUGUAGGAUAUUCCUACAUGAGGAUCACCCAUGUUGACAUGGAAGAAGGACAGAAGGACGAUGUCCAU	–	–	229	4.55
AUUAUAUAGGUAGGAUAUAGAAUAUUAUUUUAACAUGAGGAUCACCCAUGUAACCUUAUGUGUAGCUAGAAGGACCAUUUAUUA	78	154	–	–
UAUAUAUAGUAAGGAUAUGUAUUAAUUUUACAAACAGAAGGUACUGACAUGAGGAUCACCCAUGUUUUAGUGUGGGCAUGUAGA	59.9	72.6	–	–
UCCUCGUCAGGAUAUCCACGGAAUAGCGGGAUACCGAGCGUGGAGAAGGGACAUGAGGAUCACCCAUGUAAAAU	29.4	61.2	–	–
GAGUAGAUCCGAGGAUAUACAAUCCGGAAACGGUACAUGAGGAUCACCCAUGUAGAAGGCGGAUCUACAGGUACUAAAGUACCC	5.73	8.11	–	–
UUAUUAAGUGUGAGGAUAUGCUGGUCCUUGGAUCAGCAGAAGGCACAUGAGGAUCACCCAUGUACUUUAUAAAU	15.7	46.6	–	–
UCACGGCUCGGAGGAUAUGACACAUGAGGAUCACCCAUGUGUGUAAGCCAAUAAACCUACAAAUGUCAGAAGGCCGCGCCUCAU	15.3	14.7	–	–
AAUUCACAUGAGGAUCACCCAUGUCAGGAUAUGGUUUCACGUUUUUCUUUUCUUGAUUCCAGAAGGGACAGCUA	65.6	82	–	–
CGCUCAAGAGAGAAGGAUUGAAUCAGAAGGCGUUACAUGAGGAUCACCCAUGUAUAGUAGUGUAACGAGGAUAUGAAAUGAGCG	133	437	–	–
GUGAAGAUAGCAGGAUAUCUAUUUCCUACAUGAGGAUCACCCAUGUAGGUGAUCAGCCGAGUAAAGGAGAAGGGCUAUCUUUAC	–	–	22.8	9.29
